Test results: ChEMBL document CHEMBL3751835, “Discovery of the imidazole-derived GPR40 agonist AM-3189” (Bioorg Med Chem Lett, 2016)
pEC50: −log10 of the molar value. The source made the active and inactive calls. The rule behind the calls is not given here.

Legend:
[1] = molecular target: Free fatty acid receptor 1 (Homo sapiens, UniProt O14842); experiment: Partial agonist activity at human GPR40 expressed in CHO cells measured over 20 secs interval by luminometric analysis in presence of 100% human serum; format: cell-based
Free fatty acid receptor 1 (Homo sapiens, UniProt O14842), sequence (O14842 whole entry): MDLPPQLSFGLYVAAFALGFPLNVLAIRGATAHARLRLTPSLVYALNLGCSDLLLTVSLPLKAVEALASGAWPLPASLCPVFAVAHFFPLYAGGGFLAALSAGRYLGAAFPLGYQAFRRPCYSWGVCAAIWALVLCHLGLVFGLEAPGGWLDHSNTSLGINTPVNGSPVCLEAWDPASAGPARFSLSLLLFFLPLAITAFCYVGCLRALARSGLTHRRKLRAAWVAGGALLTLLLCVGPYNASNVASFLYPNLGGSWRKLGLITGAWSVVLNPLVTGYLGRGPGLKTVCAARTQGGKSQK
Method in brief: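 Aequorin chemiluminescence read-out of calcium flux in a CHO line stably transfected with human GPR40, giving EC50. Run in buffer containing 0.01% human serum albumin, or in 100% human serum to test activity with plasma proteins present.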

[2] = molecular target: T1, Peroxisome proliferator-activated receptor alpha (Homo sapiens) (UniProt Q07869); experiment: Activity at PPARalpha (unknown origin) by cell based assay
T1 sequence (whole entry): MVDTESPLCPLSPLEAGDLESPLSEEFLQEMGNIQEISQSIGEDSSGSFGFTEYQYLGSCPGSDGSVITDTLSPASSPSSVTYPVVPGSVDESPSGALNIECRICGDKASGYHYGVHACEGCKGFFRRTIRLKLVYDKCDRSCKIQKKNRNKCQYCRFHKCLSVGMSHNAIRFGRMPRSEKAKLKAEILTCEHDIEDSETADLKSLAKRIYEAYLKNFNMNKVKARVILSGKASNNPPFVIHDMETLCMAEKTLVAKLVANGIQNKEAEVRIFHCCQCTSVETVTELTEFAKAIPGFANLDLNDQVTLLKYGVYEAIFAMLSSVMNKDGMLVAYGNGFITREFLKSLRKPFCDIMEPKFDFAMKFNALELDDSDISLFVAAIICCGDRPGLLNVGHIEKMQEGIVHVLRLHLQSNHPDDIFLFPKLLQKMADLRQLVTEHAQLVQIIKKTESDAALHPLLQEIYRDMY

MDR1 [3] = experiment: Permeability across basolateral to apical side in MDCK cells expressing MDR1; format: ADME, cell-based, Canis lupus familiaris; details: dog, read-out: permeability
[4] = molecular target: T2, Free fatty acid receptor 1 (Sus scrofa) (UniProt F1RM69); experiment: Agonist activity at pig GPR40 in presence of 0.01% human serum albumin
T2 sequence (whole entry): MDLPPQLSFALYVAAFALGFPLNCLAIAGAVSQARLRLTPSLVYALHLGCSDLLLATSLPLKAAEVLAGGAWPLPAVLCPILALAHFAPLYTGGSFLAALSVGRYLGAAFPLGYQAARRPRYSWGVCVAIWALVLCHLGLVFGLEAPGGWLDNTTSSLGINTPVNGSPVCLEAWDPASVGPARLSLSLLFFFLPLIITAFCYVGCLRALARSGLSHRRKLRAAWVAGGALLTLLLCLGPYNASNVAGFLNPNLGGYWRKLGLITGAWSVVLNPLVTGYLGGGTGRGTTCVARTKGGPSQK

Pancreatic islet = experiment: Induction of glucose-stimulated insulin release in human GPR40 knock-in mouse pancreatic islets by insulin ELISA in presence of 0.1% human serum albumin and glucose; format: functional
Method in brief: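 Islets were isolated from knock-in mice in which the mouse GPR40 gene is replaced by human GPR40. Glucose-stimulated insulin secretion was measured in buffer containing 16.7 mM glucose and 0.1% human serum albumin.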

Canis lupus familiaris = species on record: Canis lupus familiaris; experiment: Agonist activity at dog GPR40 in presence of 0.01% human serum albumin relative to AMG 837
[5] = Agonist activity at dog GPR40 in presence of 0.01% human serum albumin; design: species or system Canis lupus familiaris
[6] = Half life in dog at 0.5 mg/kg, iv; format: ADME, organism-based, Canis lupus familiaris; details: in vivo
Method in brief: (§1)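 Oral doses given as a suspension in aqueous 1% Tween 80 in 1% methylcellulose; IV doses formulated in 10% N,N-dimethylacetamide, 10% ethanol, 30% propylene glycol, 50% sterile water. Animals per species: mouse n = 2 (plasma from two mice at each time point), rat n = 2, dog n = 3, cynomolgus monkey n = 3.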

[7] = Oral bioavailability in cynomolgus monkey at 5 mg/kg; format: ADME, organism-based, Macaca fascicularis; details: in vivo; method in brief: as §1
[8] = Clearance in cynomolgus monkey at 0.5 mg/kg, iv; format: ADME, organism-based, Macaca fascicularis; details: in vivo; method in brief: as §1
[9] = Cmax in mouse at 5 mg/kg, po; format: ADME, organism-based; design: dose 5 mg/kg, route oral; details: in vivo; method in brief: as §1
[10] = Volume of distribution at steady state in mouse at 1 mg/kg, iv; format: ADME, organism-based; details: in vivo, read-out: Vdss; method in brief: as §1
Mus musculus [11] = experiment: Reduction of blood glucose AUC in human islet transplanted nude chimeric mouse at 1 and 10 mg/kg, po administered 1 hr prior to glucose challenge by OGTT; format: functional, organism-based
Method in brief: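 Nude mice had their endogenous pancreatic β-cells ablated with streptozotocin and were rescued to euglycemia by human islets transplanted under the kidney capsule. Compound was dosed before a glucose challenge, and the glucose AUC was determined.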

[12] = Volume of distribution at steady state in dog at 0.5 mg/kg, iv; format: ADME, organism-based, Canis lupus familiaris; details: in vivo, read-out: Vdss; method in brief: as §1
[13] = molecular target: T3, Peroxisome proliferator-activated receptor delta (Homo sapiens) (UniProt Q03181); experiment: Activity at PPARdelta (unknown origin) by cell based assay
T3 sequence (whole entry): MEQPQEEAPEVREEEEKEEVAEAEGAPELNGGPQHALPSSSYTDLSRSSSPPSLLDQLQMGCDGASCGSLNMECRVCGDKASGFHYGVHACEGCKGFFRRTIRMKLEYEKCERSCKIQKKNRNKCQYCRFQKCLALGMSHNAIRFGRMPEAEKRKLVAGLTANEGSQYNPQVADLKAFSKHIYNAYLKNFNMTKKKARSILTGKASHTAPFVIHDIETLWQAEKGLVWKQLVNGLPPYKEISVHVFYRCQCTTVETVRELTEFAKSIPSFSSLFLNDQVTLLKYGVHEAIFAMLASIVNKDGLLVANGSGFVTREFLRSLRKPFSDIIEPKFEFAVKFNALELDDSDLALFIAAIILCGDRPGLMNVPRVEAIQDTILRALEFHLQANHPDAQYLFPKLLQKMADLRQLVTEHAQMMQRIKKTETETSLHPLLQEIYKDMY

[14] = Half life in rat at 0.5 mg/kg, iv; format: ADME, organism-based; details: in vivo; method in brief: as §1
[15] = Oral bioavailability in dog at 2 mg/kg; format: ADME, organism-based, Canis lupus familiaris; details: in vivo; method in brief: as §1
[16] = Volume of distribution at steady state in cynomolgus monkey at 0.5 mg/kg, iv; format: ADME, organism-based, Macaca fascicularis; details: in vivo, read-out: Vdss; method in brief: as §1
[17] = molecular target: Free fatty acid receptor 1 (Rattus norvegicus, UniProt Q8K3T4); experiment: Agonist activity at rat GPR40 in presence of 0.01% human serum albumin
Free fatty acid receptor 1 (Rattus norvegicus, UniProt Q8K3T4), sequence (Q8K3T4 whole entry): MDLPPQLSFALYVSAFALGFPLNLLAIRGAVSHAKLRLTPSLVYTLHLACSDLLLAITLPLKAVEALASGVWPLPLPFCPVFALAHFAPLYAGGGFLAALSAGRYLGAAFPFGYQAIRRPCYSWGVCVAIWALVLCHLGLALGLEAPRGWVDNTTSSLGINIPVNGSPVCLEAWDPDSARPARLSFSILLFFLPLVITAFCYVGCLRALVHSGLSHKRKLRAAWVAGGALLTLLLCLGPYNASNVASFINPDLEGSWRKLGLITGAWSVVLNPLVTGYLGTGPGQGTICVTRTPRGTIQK

[18] = Oral bioavailability in rat at 2 mg/kg; format: ADME, organism-based; details: in vivo; method in brief: as §1
Mus musculus [19] = experiment: Reduction of blood glucose AUC in human GPR40 knock-in chimeric mouse at 30 mg/kg, po administered 1 hr prior to glucose challenge by OGTT; format: functional, organism-based
Method in brief: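 Female human GPR40 knock-in mice, 28 weeks old, fasted 6 h, then dosed by oral gavage with compound formulated in 1% methylcellulose, 1% Tween-80. Glucose 2 g/kg was given by oral gavage 1 h after the drug. Blood glucose was read from tail-vein samples at several time points with a glucometer.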

[20] = Half life in mouse at 1 mg/kg, iv; format: ADME, organism-based; details: in vivo; method in brief: as §1
[21] = Clearance in mouse at 1 mg/kg, iv; format: ADME, organism-based; details: in vivo; method in brief: as §1
[22] = Cmax in rat at 2 mg/kg, po; format: ADME, organism-based; design: dose 2 mg/kg, route oral; details: in vivo; method in brief: as §1
MDR1 [23] = experiment: Permeability across apical to basolateral side in MDCK cells expressing MDR1; format: ADME, cell-based, Canis lupus familiaris; details: dog, read-out: permeability
[24] = Oral bioavailability in mouse at 5 mg/kg; format: ADME, organism-based; details: in vivo; method in brief: as §1
MDR1 [25] = experiment: Efflux ratio of permeability from basolateral to apical over apical basolateral side in MDCK cells expressing MDR1; format: ADME, cell-based, Canis lupus familiaris; details: dog
[26] = Clearance in dog at 0.5 mg/kg, iv; format: ADME, organism-based, Canis lupus familiaris; details: in vivo; method in brief: as §1

pEC50 [1]: 5.00 | Activity [2]: inactive | Papp B→A (MDR1 [3]): 31 ×10⁻⁶ cm/s | Activity [4]: inactive | Emax (Canis lupus familiaris): 37% | pEC50 [5]: 7.43 | half-life [6]: 5.1 h | bioavailability [7]: 34% | clearance [8]: 4.5 mL/min/kg | Cmax [9]: 4890 nM | Vd [10]: 0.78 L/kg | Vd [12]: 0.58 L/kg | Activity [13]: inactive | half-life [14]: 1.6 h | bioavailability [15]: 66% | Vd [16]: 1.6 L/kg | pEC50 [17]: 6.19 | bioavailability [18]: 43% | half-life [20]: 1.5 h | clearance [21]: 2.83 mL/min/kg | Cmax [22]: 770 nM | Papp A→B (MDR1 [23]): 1.4 ×10⁻⁶ cm/s | bioavailability [24]: 100% | efflux ratio (MDR1 [25]): 22 | clearance [26]: 2.5 mL/min/kg
SMILES: Cc1cc(Cl)ccc1-c1cccc(COc2ccc([C@H](CC(=O)O)c3nccn3C)cc2)c1
Activity (Pancreatic islet): Active | Activity (Mus musculus [11]): Active | Activity (Mus musculus [19]): Active
